Yeast life ext: yeast lifespan extension. S. cerevisiae growth with nicotinamide, OD615; deaD strain in restrictive glucose medium. inhibition of the nicotinamide effect, % at 10 µM. 0.68% of 130,000 active. AID 775;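 active = inhibition above a set limit, placed 3 SD over the median of all compounds, cut at about 26% in these data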
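Material: Modified budding yeast, DeaD strain | Medium: Restrictive glucose medium | Probe or stimulus: 1.5 mM nicotinamide | Dosing: Single dose 10 µM compound, 0.25% DMSO | Times: 48 h at 30 °C | Technique: OD615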
BB579 growth dn: reduces growth of yeast BB579 in restrictive medium. S. cerevisiae BB579 growth, OD615, 48 h. inhibition, % at 10 µM. 0.51% of 140,000 active. AID 804;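 active = inhibition above a set limit, 3 SD over the mean compound inhibition, cut at about 44% in these data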
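System: Saccharomyces cerevisiae DeaD strain BB579, replicative lifespan model yeast | Buffer or medium: Restrictive glucose-based CSMM-D medium | Times: 4 h preincubation and 48 h exposure at 30 °C | Detection: OD615 turbidity measurement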
RAM inhibit: inhibitors of the yeast RAM network; 1.8% of 190,000 active; inhibition, % at 50 µM; AID 868; S. cerevisiae dse1pr::URA3 reporter, 5-FOA growth OD615, 2 d; analog-sensitive cbk1-as2 kinase mutant strain;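 active = inhibition above a set limit, 3 SD over mean compound inhibition, cut at about 8.4% in these data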;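 also: inhibition rescues growth on 5-FOA so higher OD means more RAM inhibition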
WT yeast gro inh: growth inhibition of WT yeast, mitochondrial fusion screen. mitochondrial fusion phenotypic screen, WT strain. inhibition, % at 10 µM. AID 1362. 2.1% of 190,000 active; in the data active = inhibition above about 58%; tested in S. cerevisiae
Large screens that a line does not name were inactive. An excerpt weighted towards active compounds, which were near 4.3% of everything screened.

O=C(NCC1CCCO1)C(c1ccc(F)cc1)N(CC1CCCO1)C(=O)c1ccc(-c2ccccc2)[nH]1 (centres undefined)	none (no result: Yeast life ext, BB579 growth dn)
CN(CC(=O)NC(=O)NC(C)(C)C)CC(=O)Nc1ccccc1Cl	none (no result: Yeast life ext, BB579 growth dn)
Cc1ccc2nc(N(CCCN(C)C)C(=O)COc3ccc(Cl)cc3)sc2c1	WT yeast gro inh 91 (no result: Yeast life ext, BB579 growth dn)
O=C(COc1ccc(Cl)cc1Cl)N1CCCN(C(=O)COc2ccc(Cl)cc2Cl)CC1	WT yeast gro inh 76
Cc1ccc(C(c2nnnn2CC2CCCO2)N2CCN(c3cccc(C)c3C)CC2)cc1 (centres undefined)	WT yeast gro inh 60
O=[N+]([O-])c1ccc(N(c2ccccc2)c2ccccc2)cc1	RAM inhibit 10.0
O=C1CC2c3ccccc3C1C1C(=O)N(CCc3ccccc3)C(=O)C21 (centres undefined)	none (no result: Yeast life ext, BB579 growth dn)
COc1ccc(CCN2C(=O)C(O)=C(C(=O)c3ccco3)C2c2cccs2)cc1OC (centres undefined)	Yeast life ext 83
CC(C)OCC(O)Cn1c(N2CCCC2)nc2c1c(=O)[nH]c(=O)n2C (centres undefined)	none
COc1ccc(-c2[nH]ncc2-c2ccc(Cl)cc2)c(O)c1	BB579 growth dn 73
O=C(CCc1nnc(-c2ccccc2)o1)NCC1CCN(C2CCCC2)CC1	none (no result: Yeast life ext, BB579 growth dn)
O=C(CN(c1ccc(F)cc1)S(=O)(=O)c1ccc2c(c1)OCCO2)NCc1ccccn1	none
Cc1cc(C)nc(-n2nc(C)cc2Nc2ccccc2)n1	WT yeast gro inh 72.4
Cc1ccc(CNC(=O)C(=O)NCC2OCCN2C(=O)c2cccs2)cc1 (centres undefined)	RAM inhibit 9.5
CSc1nc2ccc(S(=O)(=O)N3CCCCC3)cc2s1	none
Cc1ccc(Oc2cc(C)nc(-c3ccccc3O)n2)cc1	RAM inhibit 9.4 (no result: WT yeast gro inh)
O=C(CN1C(=O)C2C3c4ccccc4C(c4ccccc43)C2C1=O)Nc1cccc(C(=O)O)c1 (centres undefined)	none
O=C1COc2ccc(C(=O)COC(=O)Cc3ccsc3)cc2N1	none (no result: Yeast life ext, BB579 growth dn)
COc1ccc2c(c1)CCC1=C2NC(=S)NC1c1ccc(N(C)C)cc1 (centres undefined)	WT yeast gro inh 81 (no result: Yeast life ext, BB579 growth dn)
Cc1ccc(-n2cc(CN3CCC(CO)(Cc4cccc(C(F)(F)F)c4)CC3)cn2)cc1	WT yeast gro inh 93 (no result: Yeast life ext, BB579 growth dn)
Cc1noc(C)c1COC(=O)COc1ccc(C#N)cc1	none (no result: Yeast life ext, BB579 growth dn)
CCn1c(CNC(=O)COc2ccc(C(C)C)cc2)nnc1SCC(=O)Nc1cc(F)ccc1C	none
CC(=O)N1CCN(c2ccc(NC(=O)COc3ccc(Cl)cc3Cl)cc2)CC1	RAM inhibit 10
COc1ccc(CCNS(=O)(=O)c2ccc3c(c2)OCCO3)cc1	none
O=c1onc(-c2ccc(Cl)cc2)n1Cc1ccc(F)cc1	none
Cc1ccc(-c2cc(C(=O)N/N=C/C(Br)=C/c3ccccc3)n[nH]2)o1	WT yeast gro inh 61 (no result: Yeast life ext, BB579 growth dn)
COC(=O)c1cccc(Oc2cccc(C(F)(F)F)c2)n1	none (no result: Yeast life ext, BB579 growth dn)
C/C(C/C(C)=C1/SC(=S)NC1=O)=C1\SC(=S)NC1=O	none (no result: Yeast life ext, BB579 growth dn)
CCN1/C(=C\C(=S)Nc2ccccc2)Sc2ccccc21	WT yeast gro inh 69.2 (no result: Yeast life ext, BB579 growth dn)
CCOc1cccc(C(=O)NC(=S)Nc2ccc(N3CCCC3)cc2)c1	RAM inhibit 10.5
CCOc1ccccc1Nc1nnc(SC(C)C(=O)Nc2nc(-c3ccccc3)cs2)s1 (centres undefined)	none
Cc1ccc(N(CC(O)Cn2c3ccccc3c3ccccc32)S(C)(=O)=O)c(C)c1 (centres undefined)	WT yeast gro inh 67
CCc1cc2c(=O)[nH]c(-c3ccccn3)nc2s1	BB579 growth dn 78.3
O=C(O)Cc1nn(Cc2ccc(Cl)cc2)c(=O)c2ccccc12	none (no result: Yeast life ext, BB579 growth dn)
Cc1ccc(C)c(/C=C/C(=O)c2ccccc(=O)c2O)c1	BB579 growth dn 99
Cc1cc(C)c(NC(=O)c2cc3c(nc4sccn43)s2)c(C)c1	WT yeast gro inh 75
O=[N+]([O-])c1ccc(S(=O)(=O)Nc2ccc(-c3csc(-c4ccccc4)n3)cc2)cc1	WT yeast gro inh 95.4
N#Cc1c(N)c(C(=O)c2ccccc2)n2c1CCCC2	none
Cc1ccc(NC(=O)C(=O)NCCN2CCN(C(=S)Nc3ccccc3)CC2)cc1	none
O=C(Nc1ccccc1Cl)c1ccc(COc2ccc3c(c2)CCC3)cc1	RAM inhibit 10.8
CCCc1c(OCCCCc2nn[nH]n2)ccc(C(C)=O)c1O	none
COc1ccc(-c2csc(Nc3ccccc3)[n+]2Cc2ccccc2)cc1	none (no result: Yeast life ext, BB579 growth dn)
Cc1ccc(-c2cc(C(=O)N/N=C/c3c[nH]c4ccccc34)n[nH]2)o1	none
O=C(NCCCN1CCCC1)c1cc(Sc2ccc(F)cc2)nc2ccccc12	none (no result: Yeast life ext, BB579 growth dn)
CCn1c(CCCOc2ccc(Cl)cc2Cl)nnc1SCC(=O)Nc1cc(F)ccc1C	WT yeast gro inh 79
CN(C[C@H](Cc1ccccc1)N(C[C@H](c1ccccc1)N(CCc1ccccc1)N=O)N=O)N=O	RAM inhibit 8.8 (no result: Yeast life ext, BB579 growth dn)
Cc1cc(O)c(C(C)C)cc1NC(=O)c1cccc(Cl)c1	none
CC(NC(=O)C(=O)NCCCn1ccnc1)c1ccccc1 (centres undefined)	none (no result: Yeast life ext, BB579 growth dn)
CCOC(=O)c1ccc(NC(=O)CCc2nc(-c3ccccc3)no2)cc1	RAM inhibit 9.5
O=C(NCCc1ccccc1)Nc1cccc(Cl)c1	none
CN(C(=O)Nc1ccc(Cl)c(Cl)c1)c1ccccc1C(=O)O	WT yeast gro inh 72
CCOC(=O)C(=Cc1cc(=O)c(OC)co1)C(=O)OCC	Yeast life ext 35
COc1ccc(-c2cc(C(=O)Nc3ccccc3SC)no2)cc1OC	RAM inhibit 8.7
CN(C)c1ccc(/C=C2\CCC/C(=C\c3ccccc3)C2=O)cc1	RAM inhibit 9.0
COC(=O)CC1C(=O)NCCN1Cc1cn(-c2ccc(C)cc2)nc1-c1cccc(C)c1 (centres undefined)	none (no result: Yeast life ext, BB579 growth dn)
C=C(C(=O)c1ccccc1)C(c1ccccc1)C(C)C(=O)c1ccccc1 (centres undefined)	none
Cc1ccc(S(=O)(=O)N2CCCOC2CNC(=O)C(=O)NCCc2c[nH]c3ccccc23)cc1 (centres undefined)	none
Cc1ccc(N=Nc2c(N)[nH]n3c(=O)cc(-c4ccccc4)nc23)cc1	RAM inhibit 8.7, WT yeast gro inh 60
CC1(C(=O)Nc2nnc(C(C)(C)C)s2)Cc2ccccc2C(=O)O1 (centres undefined)	none
O=c1ccc(C(F)(F)F)cn1Cc1cc(=O)n2cc(Br)ccc2n1	none (no result: Yeast life ext, BB579 growth dn)
COc1ccc(C(=O)/C(=C/c2cccs2)c2nc3ccccc3o2)cc1	none
Cc1ccc(CSc2nnc3c(n2)OC2(Nc4ccccc4-3)C(=O)Nc3ccc(F)cc32)cc1 (centres undefined)	WT yeast gro inh 70

Source: PubChem
